In the library only some 1.6% were active in any assay of this set; here they are far more common.
RBBP9 inhibitor: inhibitors of human serine hydrolase RBBP9 | AID 1515 | recombinant RBBP9, FP-Rh probe fluorescence polarization | O75884 | actives 0.2% (n = 220,000) | inhibition, % at 7.94 µM;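 active means inhibition above the campaign mean of all tested compounds plus 3 SD, cut at about 14% in these data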;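 further: plate controls were DMSO wells with RBBP9 for no effect and wells lacking RBBP9 protein for full effect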
Target sequence (O75884 whole entry, looked up): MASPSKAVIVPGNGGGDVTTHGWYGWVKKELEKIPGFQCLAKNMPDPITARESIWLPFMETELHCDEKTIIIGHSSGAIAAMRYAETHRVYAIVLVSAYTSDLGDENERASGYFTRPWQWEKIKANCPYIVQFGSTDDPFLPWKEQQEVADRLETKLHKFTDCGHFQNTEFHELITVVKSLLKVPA
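Test system – recombinant human RBBP9 · Input – RBBP9 2.5 µM in dispensing solution, pre-mixing · Medium – Tris buffer pH 8.0, NaCl, Pluronic · Schedule – preincubation 30 min plus labeling 45 min at 25 °C · Measured by – fluorescence polarization · Measure – % inhibition · Controls – DMSO and no-protein wells · Replicates – one well per compound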
EBV gp42 block: EBV gp42 inhibition | Fluorescence polarization binding assay, mP read-out | AID 1085 | inhibition, % (tested at 21.74 µM) | actives 0.42% (n = 220,000)
Target sequence (Q1HVG2 whole entry, looked up): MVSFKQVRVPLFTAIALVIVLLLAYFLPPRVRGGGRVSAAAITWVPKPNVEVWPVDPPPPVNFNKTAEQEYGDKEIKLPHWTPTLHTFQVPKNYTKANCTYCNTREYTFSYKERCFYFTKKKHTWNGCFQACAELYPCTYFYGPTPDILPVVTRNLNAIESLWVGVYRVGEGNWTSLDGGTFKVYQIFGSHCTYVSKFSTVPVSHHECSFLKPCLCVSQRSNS
eIF4E-4G inh: blocks eIF4E binding to eIF4G | P63073+Q04637 | TR-FRET eIF4E-eIF4GI(517-606) binding, 2 h | inhibition, % at 21.7 µM | AID 782 | actives 0.37% (n = 220,000);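 active means inhibition above about 30%, limit read from the data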;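 further: 0% = full FRET control wells and 100% = background wells lacking eIF4GI fragment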
PKD1 kinase inh: blocks activity of human protein kinase D1 | Q15139 | PKD1 kinase fluorescence polarization assay | inhibition, % (no concentration beside the values) | actives 0.056% (n = 200,000)
14-3-3 Bad inh: disrupts binding of bovine 14-3-3 zeta to phospho-Bad peptide. P63103. TR-FRET 14-3-3zeta/Dy647-pBad peptide displacement, 1 h. inhibition, % at 21.7 µM. actives 0.71% (n = 220,000). AID 781;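 active means inhibition above about 70%, limit read from the data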;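 further: 0% = full 14-3-3 plus peptide FRET controls and 100% = background without 14-3-3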
* marks the source's active call; other numbers are inactive results; ! = not active in a repeat; [ ] = dose if it differs, or a comment. Unless noted, no stated cut-off is given here; in the data, active means inhibition above about 50%; inactive means the rest.

Cc1ccc(-c2nc(NC(=O)CSc3cc(C)c4ccccc4n3)ns2)cc1 was read as RBBP9 inhibitor 5.5, EBV gp42 block -40.8, eIF4E-4G inh 15.5, PKD1 kinase inh -7.0 and 14-3-3 Bad inh 75.4*.
Screening CC(C)[C@@H]1C=C(C(=O)O)O[C@H](OCCCCO)C1 returned EBV gp42 block -8.6, eIF4E-4G inh 97.4* and 14-3-3 Bad inh 2.3.
Cc1ccccc1CN1CCN(Cc2ccccc2C(F)(F)F)CC1 was read as RBBP9 inhibitor -4.3, EBV gp42 block -22.0, eIF4E-4G inh -10.2, PKD1 kinase inh -9.9 and 14-3-3 Bad inh 74.7*.
For CC1=CC(=O)C=C(C)C1=NOC(=O)/C=C\c1ccccc1 the results were RBBP9 inhibitor -2.9, EBV gp42 block -12.7, eIF4E-4G inh 0.9, PKD1 kinase inh -7.0 and 14-3-3 Bad inh -16.6.
For CCOC(=O)CC(C(=O)OCC)P(=O)(c1ccccc1)c1ccccc1 (stereo unspecified) the results were RBBP9 inhibitor -1.1, EBV gp42 block -14.2, eIF4E-4G inh -1.6, PKD1 kinase inh -2.5 and 14-3-3 Bad inh 5.3.
O=C1Nc2ccccc2/C1=C/c1cnc(-c2ccccc2)[nH]1 was read as RBBP9 inhibitor -4.3, EBV gp42 block 58.7*, eIF4E-4G inh -60.1 and 14-3-3 Bad inh 58.5.
CCOc1ccc(NC(=O)N(CCN(C)C)C(C)c2cccnc2)cc1 (stereo unspecified) was read as RBBP9 inhibitor -4.2, EBV gp42 block -6.2, eIF4E-4G inh 88.4* and 14-3-3 Bad inh -1.3.
NNC(=O)c1cccc(COc2cccc(Br)c2)c1 was read as RBBP9 inhibitor -13.1, EBV gp42 block -12.4, eIF4E-4G inh 11.0, PKD1 kinase inh -7.1 and 14-3-3 Bad inh -2.8.
Cc1cccc(NC(=O)N(Cc2cc3cc(C)ccc3[nH]c2=O)CC2COCCO2)c1 (stereo unspecified) was read as RBBP9 inhibitor -3.1, EBV gp42 block 0.1, eIF4E-4G inh 2.5, PKD1 kinase inh -8.8 and 14-3-3 Bad inh 2.4.
Screening CCOC(=O)c1c(NC(=O)CSc2nncn2C)sc(C)c1C returned RBBP9 inhibitor 3.9, EBV gp42 block 10.0, eIF4E-4G inh 2.6, PKD1 kinase inh 7.5 and 14-3-3 Bad inh 4.8.
For Cc1ccc2c(c1C)NC(C(=O)O)C1CC=CC21 (stereo unspecified) the results were EBV gp42 block 87.3*!, eIF4E-4G inh 60.8*! and 14-3-3 Bad inh 38.3.
COc1ccccc1N1CCN(C2CCN(C(=O)c3cc(OC)c(OC)c(OC)c3)CC2)CC1 was read as RBBP9 inhibitor -12.7, EBV gp42 block -16.1, eIF4E-4G inh 3.7, PKD1 kinase inh -14.2 and 14-3-3 Bad inh 79.0*.
C#CCn1c(=O)cc(C)c2ccccc21 was read as RBBP9 inhibitor -5.7, EBV gp42 block -7.3, eIF4E-4G inh 1.0, PKD1 kinase inh -2.7 and 14-3-3 Bad inh 7.6.
For Cc1cccn2cc(COc3ccc(-c4ccccc4)cc3)nc12 the results were RBBP9 inhibitor -8.3, EBV gp42 block -7.2, eIF4E-4G inh 2.2, PKD1 kinase inh -0.7 and 14-3-3 Bad inh 79.2*.
For CCCCSc1ncnc2[nH]ncc12 the results were RBBP9 inhibitor 3.8, EBV gp42 block -15.5, eIF4E-4G inh 1.7 and 14-3-3 Bad inh -6.8.
`Cc1ccccc1N/C(SCc1cccc(Br)c1)=C(/C#N)C(N)=O` gave RBBP9 inhibitor -3.6, EBV gp42 block -8.4, eIF4E-4G inh 0.7, PKD1 kinase inh -12.7 and 14-3-3 Bad inh 71.3*[fluorescence artefact?].
O=C(NCCNC1CCN(Cc2ccccc2)CC1)c1cccs1 was read as RBBP9 inhibitor -0.6, EBV gp42 block 2.3, eIF4E-4G inh -12.1, PKD1 kinase inh -12.3 and 14-3-3 Bad inh 70.7*.
Screening Clc1ccc(C2=CC(c3ccco3)n3ncnc3N2)cc1 (stereo unspecified) returned RBBP9 inhibitor 2.7, EBV gp42 block 80.5*, eIF4E-4G inh 8.8, PKD1 kinase inh -15.0 and 14-3-3 Bad inh -1.6.
Screening Cc1oc(-c2ccccc2)[n+]([O-])c1C returned RBBP9 inhibitor -5.2 and PKD1 kinase inh -2.9.
